Data set [1] deals with Platelet. Nature of the data set: Inhibition of ADP-induced platelet aggregation in human platelet rich plasma assessed as remaining activity at 500 nM by in-vitro light transmission aggregometry assay. It counts as functional. Summed up: (§1)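 Light transmission aggregometry in human platelet-rich plasma; compound incubated, aggregation triggered with 3 µM ADP; remaining activity (RA) recorded at a single compound level (1000, 500 or 100 nM).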

The target of data set [2] is T1, Cytochrome P450 3A4 (Homo sapiens, UniProt P08684). Kind of data set: Inhibition of CYP3A4 in human liver microsomes assessed as reduction in testosterone 6beta-hydroxylation. It counts as ADME.
The target in a further data set is P2Y purinoceptor 12 (Homo sapiens, UniProt Q9H244). Nature of the data set: Displacement of [3H]-2-methyl-thio-adenosine 5'-diphosphate from human recombinant P2Y12 expressed in CHO cell membranes by scintillation counting method. In outline: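 CHO cells expressing recombinant P2Y₁₂ receptors, incubated with tritium-labeled 2-methyl-thio-adenosine 5'-diphosphate plus test compound; IC₅₀ from displacement curves, each point in triplicate; reference compound run with every compound set, and set re-analyzed if its IC₅₀ fell outside pre-set 95% confidence interval.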

The target in data set [3] is T1, Cytochrome P450 3A4. Nature of the data set: Inhibition of CYP3A4 in human liver microsomes assessed as reduction in midazolam 1'-hydroxylation. It counts as ADME.
The test system of data set [4] is Platelet. Kind of data set: Inhibition of ADP-induced platelet aggregation in human platelet rich plasma assessed as remaining activity at 1000 nM by in-vitro light transmission aggregometry assay. It counts as functional. Summed up:
as §1

The target in the next data set is Cytochrome P450 2D6 (Homo sapiens, UniProt P10635). Kind of data set: Inhibition of CYP2D6 in human liver microsomes assessed as reduction in dextromethorphan-O demethylation. It counts as ADME.
Data set [5] in a line: Solubility in basic pH. Format: physicochemical.
The target in the next data set is Cytochrome P450 2C9 (Homo sapiens, UniProt P11712). Kind of data set: Inhibition of CYP2C9 in human liver microsomes assessed as reduction in diclofenac 4'-hydroxylation. Format: ADME.
For data set [6], the target named is Voltage-gated inwardly rectifying potassium channel KCNH2 (Homo sapiens, UniProt Q12809). Kind of data set: Inhibition of human ERG expressed in HEK cells by patch-clamp assay. It counts as cell-based. The settings on record: hek293.
Data set [7] relates to Liver microsome. Nature of the data set: Metabolic stability assay in human liver microsomes assessed as parent drug disappearance at 1 uM after 20 mins by HPLC and mass spectrometry method. It counts as ADME.
A short description of data set [8]: Solubility in neutral pH. It counts as physicochemical.
Data set [9] has as its system Liver microsome. Nature of the data set: Metabolic stability assay in rat liver microsomes assessed as parent drug disappearance at 1 uM after 20 mins by HPLC and mass spectrometry method. Format: ADME.
Data set [10] concerns Platelet. Nature of the data set: Inhibition of ADP-induced platelet aggregation in human platelet rich plasma by in-vitro light transmission aggregometry assay. Format: functional. To be noted: Homo sapiens, Platelet, Plasma. Summed up:
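Human platelet-rich plasma incubated with compound, aggregation induced by 3 µM ADP and read by light transmission aggregometry; IC₅₀ derived from concentration–response curve.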

The subject of data set [11] is Platelet. Kind of data set: Inhibition of ADP-induced platelet aggregation in human platelet rich plasma assessed as remaining activity at 100 nM by in-vitro light transmission aggregometry assay. Format: functional. In outline: as §1
Data set [12] can be described thus: Potency shift, ratio of IC50 for inhibition of ADP-induced platelet aggregation in human platelet rich plasma to IC50 for displacement of [3H]-2-methyl-thio-adenosine 5'-diphosphate from human recombinant P2Y12 expressed in CHO cell membranes.

pIC50: −log10 of the molar value. A value given as a limit tells only on which side of the number the result lay.

Chain of P2Y purinoceptor 12 (Q9H244 whole entry): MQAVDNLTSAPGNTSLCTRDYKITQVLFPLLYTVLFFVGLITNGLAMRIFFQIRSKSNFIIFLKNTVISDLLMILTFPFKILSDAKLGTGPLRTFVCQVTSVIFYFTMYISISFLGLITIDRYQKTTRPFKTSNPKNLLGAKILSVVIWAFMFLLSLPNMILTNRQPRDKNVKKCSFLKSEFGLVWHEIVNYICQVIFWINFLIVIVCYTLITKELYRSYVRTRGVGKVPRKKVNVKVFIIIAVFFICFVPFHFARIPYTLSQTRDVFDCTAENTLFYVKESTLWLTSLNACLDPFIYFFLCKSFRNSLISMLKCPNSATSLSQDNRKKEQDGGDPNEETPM
Chain of Voltage-gated inwardly rectifying potassium channel KCNH2 (Q12809 whole entry): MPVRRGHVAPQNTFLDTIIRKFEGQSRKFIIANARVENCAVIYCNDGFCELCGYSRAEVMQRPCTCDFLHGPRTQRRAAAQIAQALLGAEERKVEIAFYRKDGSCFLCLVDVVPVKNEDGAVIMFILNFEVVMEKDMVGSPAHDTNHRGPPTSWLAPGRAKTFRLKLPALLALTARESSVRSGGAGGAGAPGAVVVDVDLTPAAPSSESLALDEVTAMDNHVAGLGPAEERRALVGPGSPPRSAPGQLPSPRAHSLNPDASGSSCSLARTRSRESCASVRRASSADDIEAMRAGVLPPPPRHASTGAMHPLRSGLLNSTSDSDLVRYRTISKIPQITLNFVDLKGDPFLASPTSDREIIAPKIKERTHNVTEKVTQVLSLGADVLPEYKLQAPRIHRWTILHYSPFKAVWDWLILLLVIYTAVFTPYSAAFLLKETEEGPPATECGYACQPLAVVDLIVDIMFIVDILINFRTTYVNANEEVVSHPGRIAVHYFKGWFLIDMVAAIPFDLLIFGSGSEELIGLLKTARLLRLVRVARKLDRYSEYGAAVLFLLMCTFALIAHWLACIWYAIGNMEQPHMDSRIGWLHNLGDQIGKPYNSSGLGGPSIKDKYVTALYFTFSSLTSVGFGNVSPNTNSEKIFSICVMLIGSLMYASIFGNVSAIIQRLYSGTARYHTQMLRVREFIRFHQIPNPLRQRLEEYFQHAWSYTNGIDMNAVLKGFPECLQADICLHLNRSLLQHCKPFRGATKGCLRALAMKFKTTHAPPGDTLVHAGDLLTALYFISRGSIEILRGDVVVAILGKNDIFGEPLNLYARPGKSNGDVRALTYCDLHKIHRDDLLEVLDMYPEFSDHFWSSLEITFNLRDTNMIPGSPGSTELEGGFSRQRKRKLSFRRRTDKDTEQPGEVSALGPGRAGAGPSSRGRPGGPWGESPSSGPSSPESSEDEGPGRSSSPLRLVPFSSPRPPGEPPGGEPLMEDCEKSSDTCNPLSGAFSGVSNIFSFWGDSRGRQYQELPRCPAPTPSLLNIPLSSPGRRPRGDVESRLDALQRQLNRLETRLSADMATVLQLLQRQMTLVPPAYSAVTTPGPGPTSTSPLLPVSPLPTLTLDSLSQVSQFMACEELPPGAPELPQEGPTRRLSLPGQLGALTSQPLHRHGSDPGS
Chain of Cytochrome P450 2D6 (P10635 whole entry): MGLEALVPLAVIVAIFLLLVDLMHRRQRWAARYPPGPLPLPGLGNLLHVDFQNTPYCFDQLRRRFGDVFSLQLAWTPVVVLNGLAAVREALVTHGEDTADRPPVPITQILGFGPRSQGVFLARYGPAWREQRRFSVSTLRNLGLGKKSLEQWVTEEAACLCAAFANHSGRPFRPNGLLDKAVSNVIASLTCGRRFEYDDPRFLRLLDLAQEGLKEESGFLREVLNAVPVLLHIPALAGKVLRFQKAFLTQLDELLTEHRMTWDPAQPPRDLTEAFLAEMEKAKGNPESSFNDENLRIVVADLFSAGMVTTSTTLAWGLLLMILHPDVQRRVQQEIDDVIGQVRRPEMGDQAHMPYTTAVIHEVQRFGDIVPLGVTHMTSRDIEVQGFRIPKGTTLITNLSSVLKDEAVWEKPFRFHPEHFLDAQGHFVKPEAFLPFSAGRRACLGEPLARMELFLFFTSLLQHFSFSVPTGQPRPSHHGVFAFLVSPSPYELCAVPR
Chain of Cytochrome P450 2C9 (P11712 whole entry): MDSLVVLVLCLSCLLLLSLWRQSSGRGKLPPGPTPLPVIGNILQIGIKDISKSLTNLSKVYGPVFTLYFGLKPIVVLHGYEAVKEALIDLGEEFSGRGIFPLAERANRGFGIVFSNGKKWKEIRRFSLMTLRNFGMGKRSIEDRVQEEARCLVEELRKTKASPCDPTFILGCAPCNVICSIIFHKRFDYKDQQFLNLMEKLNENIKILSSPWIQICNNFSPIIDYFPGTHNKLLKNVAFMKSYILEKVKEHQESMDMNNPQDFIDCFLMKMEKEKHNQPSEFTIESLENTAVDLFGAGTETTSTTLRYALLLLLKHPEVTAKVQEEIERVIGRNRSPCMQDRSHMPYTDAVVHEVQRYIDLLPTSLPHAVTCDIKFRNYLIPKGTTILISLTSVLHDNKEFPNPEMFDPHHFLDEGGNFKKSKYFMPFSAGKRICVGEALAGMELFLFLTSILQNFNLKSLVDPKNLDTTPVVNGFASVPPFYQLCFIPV
T1 sequence (P08684 whole entry): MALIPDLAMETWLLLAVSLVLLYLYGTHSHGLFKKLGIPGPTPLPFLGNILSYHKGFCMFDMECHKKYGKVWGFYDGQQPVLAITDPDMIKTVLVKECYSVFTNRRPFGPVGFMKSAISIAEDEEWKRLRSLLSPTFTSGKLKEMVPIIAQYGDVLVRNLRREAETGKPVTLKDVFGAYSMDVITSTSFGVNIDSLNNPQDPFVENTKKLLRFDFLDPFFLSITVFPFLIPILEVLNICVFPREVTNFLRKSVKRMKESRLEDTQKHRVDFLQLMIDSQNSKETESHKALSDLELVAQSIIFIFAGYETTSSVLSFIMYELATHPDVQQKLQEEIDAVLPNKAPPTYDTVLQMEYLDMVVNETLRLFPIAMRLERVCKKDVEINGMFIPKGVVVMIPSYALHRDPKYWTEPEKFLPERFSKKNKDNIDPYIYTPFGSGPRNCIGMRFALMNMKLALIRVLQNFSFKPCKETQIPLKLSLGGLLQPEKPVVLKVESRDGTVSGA

In the case of `CCOC(=O)N1CCN(C(=O)[C@H](CCC(=O)O)NC(=O)c2cc(NC(=O)C3CCCCC3)nc(-c3ccccc3)n2)CC1`, the values for the Activity with Platelet [1] and in the data set on Platelet [4] were above 60% and above 30%, respectively. The “inhibition (INH)” value (at Cytochrome P450 3A4 [2]; on Cytochrome P450 3A4 [3]; at Cytochrome P450 2D6; at Cytochrome P450 2C9; in data set [6]) was “Not Active” in each case. Also, the pIC50 at P2Y purinoceptor 12 is 6.66. Moreover, the solubility result in data set [5] and in [8] was “soluble” in each case. Moreover, the Stability entry with Liver microsome [7] and with Liver microsome [9] was “Stable” each time.

For `CCOC(=O)N1CCN(C(=O)[C@H](CCC(=O)O)NC(=O)c2cc(-c3ccncc3)nc(-c3ccccc3)n2)CC1`, the Activity in the data set on Platelet [1] is above 60%; with Platelet [4], above 30%. For the same compound, the “inhibition (INH)” value (on Cytochrome P450 3A4 [2]; at Cytochrome P450 3A4 [3]; on Cytochrome P450 2D6; on Cytochrome P450 2C9; in data set [6]) was “Not Active” throughout. The pIC50 at P2Y purinoceptor 12 was 7.28. Besides, the solubility result in data set [5] and in data set [8] was “soluble” throughout. The Stability entry with Liver microsome [7] and in the data set on Liver microsome [9] was “Stable” each time.

In the case of `CCOC(=O)N1CCN(C(=O)[C@H](CCC(=O)O)NC(=O)c2cc(-c3cn[nH]c3)nc(-c3ccccc3)n2)CC1`, the Activity in the data set on Platelet [1] was above 60%; in the data set with Platelet [4], above 30%. For the same compound, the “inhibition (INH)” value (at Cytochrome P450 3A4 [2]; at Cytochrome P450 3A4 [3]; at Cytochrome P450 2D6; on Cytochrome P450 2C9; in [6]) was “Not Active” each time. Further, the solubility entry in data set [5] and in data set [8] was “soluble” each time. The Stability result in the data set with Liver microsome [7] and with Liver microsome [9] was “Stable” throughout.

Regarding `CCOC(=O)N1CCN(C(=O)[C@H](CCC(=O)O)NC(=O)c2cc(NC(C)CO)nc(-c3ccccc3)n2)CC1` (stereo partly drawn), the Activity is given as below 30% in the data set on Platelet [1] and below 70% with Platelet [11]. For the same compound, the “inhibition (INH)” value (on Cytochrome P450 3A4 [2]; at Cytochrome P450 3A4 [3]; on Cytochrome P450 2D6; on Cytochrome P450 2C9; in data set [6]) was “Not Active” in each case. Moreover, the pIC50 at P2Y purinoceptor 12 was 7.25; with Platelet [10] it was 7.26. For the same compound, the solubility entry in data set [5] and in data set [8] was “soluble” throughout. Also, the Stability entry in the data set with Liver microsome [7] and in the data set with Liver microsome [9] was “Stable” throughout. In data set [12], the “Ratio IC50” value is 0.98.

Turning to `CCOC(=O)N1CCN(C(=O)[C@H](CCC(=O)O)NC(=O)c2cc(N3CCCC(O)C3)nc(-c3ccccc3)n2)CC1` (stereo partly drawn), the Activity in the data set on Platelet [1] was below 30%; in the data set with Platelet [11] it was below 70%. Further, the “inhibition (INH)” value (on Cytochrome P450 3A4 [2]; at Cytochrome P450 3A4 [3]; on Cytochrome P450 2D6; at Cytochrome P450 2C9; in [6]) was “Not Active” each time. For the same compound, the pIC50 on P2Y purinoceptor 12 was 7.68; in the data set on Platelet [10], 7.14. Besides, the solubility entry in [5] and in data set [8] was “soluble” throughout. For the same compound, the Stability entry in the data set on Liver microsome [7] and in the data set on Liver microsome [9] was “Stable” each time. In addition, the “Ratio IC50” value in data set [12] was 3.5.

These data come from ChEMBL document CHEMBL3351863, “Optimization of 2-phenyl-pyrimidine-4-carboxamides towards potent, orally bioavailable and selective P2Y(12) antagonists for inhibition of platelet aggregation” (Bioorg Med Chem Lett, 2014).
